Experimental findings from ChEMBL document CHEMBL1671848, “In Vitro and In Vivo Osteogenic Activity of Largazole” (ACS Med Chem Lett, 2011) are described below.

Data set [1] concerns C2C12. Put plainly: Osteogenic activity in mouse C2C12 cells assessed as increase of BMP6 mRNA expression at up to 50 nM after 6 days by RT-PCR analysis. The data set is classed as functional, cell-based. The method in brief: (§1)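 Quantitative real-time PCR of mRNA from C2C12 cells, 1 × 10^6 cells per 60-mm plate, treated 6 days; rhBMP-2 at 300 ng/mL served as reference osteoblastogenesis inducer.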

For data set [2], the system named is C2C12. Put plainly: Osteogenic activity in mouse C2C12 cells assessed as increase of BMP9 mRNA expression at up to 50 nM after 6 days by RT-PCR analysis. The format is functional, cell-based. In a few lines: as §1
The test system of data set [3] is C2C12. Put plainly: Osteogenic activity in mouse C2C12 cells assessed as increase of BMP2 mRNA expression at up to 50 nM after 6 days by RT-PCR analysis. The data set is classed as functional, cell-based. The method in brief: as §1
Data set [4] deals with C2C12. Description: Osteogenic activity in mouse C2C12 cells assessed as inhibition of multinucleated osteoclasts formation after 6 days. The data set is classed as functional, cell-based.
In data set [5] the test system is C2C12. Put plainly: Induction of osteoblast differentiation in mouse C2C12 cells assessed as increase of osteopontin expression up to 100 nM after 6 days. The data set is classed as functional, cell-based.
The subject of data set [6] is C2C12. Put plainly: Inhibition of HDAC in mouse C2C12 cells assessed as increase of acetylated histone level after 24 hrs by Western blotting. The data set is classed as cell-based. The method in brief: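 C2C12 cells, 2 × 10^6 cells per 100-mm plate, cultured 24 h, then treated 24 h; protein extracts analysed for hyperacetylated histones by Western blot with actin as loading control.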

Data set [7] concerns Mus musculus. Put plainly: Osteogenic activity in mouse assessed as induction of woven bone formation at 50 uM administered with collagen sponges in calvarial bone after 3 weeks. The format is functional, organism-based. In a few lines: (§2)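 Collagen sponges holding 5 μL of compound solution or PBS vehicle placed onto mouse calvarial bones; after 3-week implantation calvariae removed, fixed, decalcified, paraffin-embedded and sectioned for histology of woven bone formation.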

A further data set is filed under the species Oryctolagus cuniculus. Put plainly: Osteogenic activity in rabbit calvarial bone fracture healing model assessed as bone formation at 100 to 200 nM after 4 weeks. The data set is classed as functional.
The subject of data set [8] is C2C12. Description: Osteogenic activity in mouse C2C12 cells assessed as increase of BMP7 mRNA expression at up to 50 nM after 6 days by RT-PCR analysis. The data set is classed as functional, cell-based. In a few lines:
as §1

Data set [9] relates to C2C12. Put plainly: Induction of osteoblast differentiation in mouse C2C12 cells assessed as increase of alkaline phosphatase expression after 6 days. The format is functional, cell-based. The method in brief:
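C2C12 cells, 4 × 10^3 cells/well, cultured 24 h, then treated for 6 days with medium changed every 3 days; osteoblast differentiation assessed by alkaline phosphatase staining.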

Data set [10] concerns C2C12. Put plainly: Osteogenic activity in mouse C2C12 cells assessed as increase of BMP4 mRNA expression at up to 50 nM after 6 days by RT-PCR analysis. The format is functional, cell-based. In a few lines: as §1
Data set [11] concerns C2C12. Description: Osteogenic activity in mouse C2C12 cells assessed as increase of Runx2 mRNA expression at 50 nM after 6 days by RT-PCR analysis relative to control. The data set is classed as functional. The method in brief: as §1
In data set [12] the target is Runt-related transcription factor 2 (Mus musculus) (UniProt Q08775). Description: Activation of Runx2 activity in mouse C2C12 cells at 50 nM after 24 hrs by luciferase reporter gene assay relative to control. The data set is classed as cell-based. In a few lines: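 6×OSE2-luc plasmid-transfected C2C12 cells, 4 × 10^3 cells/well, cultured 1 day, then 1 day in DMEM with 5% FBS with or without compound; Runx2 activation read as luciferase activity.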

Data set [13] deals with C2C12. Description: Inhibition of HDAC in mouse C2C12 cells at 5 to 100 nM after 24 hrs by fluorescence assay. The format is cell-based. In a few lines:
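Total HDAC activity in intact C2C12 cells, 4 × 10^3 cells/well, cultured 24 h, pretreated with compound 1 h, then incubated with fluorogenic deacetylase Lysyl substrate; HDAC activity read by fluorescence per kit protocol.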

The subject of data set [14] is Mus musculus. Description: Osteogenic activity in mouse assessed as induction of woven bone formation at 10 uM administered with collagen sponges in calvarial bone after 3 weeks. The data set is classed as functional, organism-based. The method in brief:
as §2

The test system of data set [15] is C2C12. Put plainly: Cytotoxicity against mouse C2C12 cells up to 100 uM after 3 days. The data set is classed as cell-based. The conditions noted are these: c2c12, 72 h.

Active and inactive are the calls of the source. No cut-off for these calls is given here.

Runt-related transcription factor 2 (Mus musculus), sequence (Q08775 whole entry): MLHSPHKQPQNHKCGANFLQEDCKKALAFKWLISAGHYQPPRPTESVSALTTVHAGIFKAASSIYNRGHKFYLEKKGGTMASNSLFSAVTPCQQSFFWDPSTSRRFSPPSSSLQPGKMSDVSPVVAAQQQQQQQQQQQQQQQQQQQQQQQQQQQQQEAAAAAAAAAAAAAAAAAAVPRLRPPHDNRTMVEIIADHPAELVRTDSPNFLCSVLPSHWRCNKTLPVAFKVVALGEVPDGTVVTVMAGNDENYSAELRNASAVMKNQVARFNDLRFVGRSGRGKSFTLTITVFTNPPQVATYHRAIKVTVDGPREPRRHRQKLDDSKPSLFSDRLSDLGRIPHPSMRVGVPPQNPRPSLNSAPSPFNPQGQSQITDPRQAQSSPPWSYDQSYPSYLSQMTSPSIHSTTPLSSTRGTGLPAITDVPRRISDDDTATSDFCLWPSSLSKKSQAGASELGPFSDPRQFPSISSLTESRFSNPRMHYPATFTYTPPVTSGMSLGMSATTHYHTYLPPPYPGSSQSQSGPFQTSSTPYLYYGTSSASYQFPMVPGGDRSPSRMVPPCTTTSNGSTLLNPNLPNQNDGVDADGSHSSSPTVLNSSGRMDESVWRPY

In the case of `CCCCCCCC(=O)SCC/C=C/[C@@H]1CC(=O)NCc2nc(cs2)C2=N[C@@](C)(CS2)C(=O)N[C@@H](C(C)C)C(=O)O1` [LARGAZOLE], the result with C2C12 [1], in the data set on C2C12 [2], in the data set with C2C12 [3], in the data set on C2C12 [4], in the data set with C2C12 [5] and in the data set with Mus musculus [7] was Active. Also, the outcome in the data set listed under Oryctolagus cuniculus, in the data set on C2C12 [8], in the data set on C2C12 [9], in the data set with C2C12 [10] and in the data set on Mus musculus [14] was Active. Besides, the inhibition result in the data set on C2C12 [6] was “Dose-dependent effect”. The “fold change (FC)” value in the data set on C2C12 [11] stood at 3; in data set [12], 29. Also, in the data set with C2C12 [13], the inhibition entry is “Active”. Moreover, the Activity entry in the data set on C2C12 [15] is reported as “Non-toxic”.
